Assay results as given in article PMC8193639 (Journal of the American Chemical Society, 2021).

Columns and labels:
14-3-3/ERα complex = target: T1, 14-3-3/ERα complex (Homo sapiens, UniProt P61981); experiment: Selectivity panel, FA protein titration; type: binding; conditions: 100 μM compound; C-terminal phosphorylation motif
T1 sequence (P61981 1-247): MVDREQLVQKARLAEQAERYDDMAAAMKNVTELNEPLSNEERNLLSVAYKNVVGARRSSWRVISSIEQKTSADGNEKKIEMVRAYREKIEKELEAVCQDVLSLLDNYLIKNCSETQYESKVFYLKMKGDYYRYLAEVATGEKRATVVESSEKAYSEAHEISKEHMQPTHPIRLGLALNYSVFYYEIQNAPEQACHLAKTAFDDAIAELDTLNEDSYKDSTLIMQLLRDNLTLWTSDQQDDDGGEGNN

Pin1_72/14-3-3γ complex [1] = target: T2, Pin1_72/14-3-3γ complex (Homo sapiens, UniProt P61981); experiment: biochemical
AS160/14-3-3γ complex = experiment: Selectivity panel, FA protein titration; type: binding; conditions: 100 μM fragment; Phe +1
Pin1_72/14-3-3γ complex [2] = target: T2, Pin1_72/14-3-3γ complex; experiment: FA protein titration of 14-3-3γ in presence of 100 μM compound; type: binding
TBC1D237/14-3-3γ = target: T3, TBC1D237/14-3-3γ (Homo sapiens, UniProt P61981); experiment: Selectivity panel, FA protein titration; type: binding; conditions: 100 μM fragment; Gln +1
T3 sequence (P61981 1-247): T1 sequence (P61981 1-247)

C-Raf/14-3-3γ = target: T4, C-Raf/14-3-3γ (Homo sapiens, UniProt P61981); experiment: Selectivity panel, FA protein titration; type: binding; conditions: 100 μM fragment; Thr +1
T4 sequence (P61981 1-247): T1 sequence (P61981 1-247)

B-Raf_729/14-3-3γ = target: T5, B-Raf_729/14-3-3γ (Homo sapiens, UniProt P61981); experiment: Selectivity panel, FA protein titration; type: binding; conditions: 100 μM fragment; Glu +1
T5 sequence (P61981 1-247): T1 sequence (P61981 1-247)

ERRγ_179/14-3-3γ = target: T6, ERRγ_179/14-3-3γ (Homo sapiens, UniProt P61981); experiment: Selectivity panel, FA protein titration; type: binding; conditions: 100 μM fragment; Cys +1
T6 sequence (P61981 1-247): T1 sequence (P61981 1-247)

Abl1pT735/14-3-3γ = experiment: Selectivity panel, FA protein titration; type: binding; conditions: 100 μM fragment; Leu +1
Mypt1_472/14-3-3γ = target: T7, Mypt1_472/14-3-3γ (Homo sapiens, UniProt P61981); experiment: Selectivity panel, FA protein titration; type: binding; conditions: 100 μM fragment; Ser +1
T7 sequence (P61981 1-247): T1 sequence (P61981 1-247)

p65pS45/14-3-3γ = experiment: Selectivity panel, FA protein titration; type: binding; conditions: 100 μM fragment; Ile +1
14-3-3γ = target: T8, 14-3-3γ (Homo sapiens, UniProt P61981); experiment: Thermal shift assay, 14-3-3γ alone; type: binding; conditions: compound added to 14-3-3γ alone
T8 sequence (P61981 1-247): T1 sequence (P61981 1-247)
Method in brief: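 Thermal shift assay as an orthogonal check of complex stabilization. Read-out is the 14-3-3γ melting temperature with test compound present. Protein is either alone or with acetylated Pin1 peptide added at 5 or 50 equiv.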

CFTRpS753/14-3-3γ = experiment: Selectivity panel, FA protein titration; type: binding; conditions: 100 μM fragment; Val +1
14-3-3/Pin1_72 complex = 14-3-3/Pin1_72 complex (Homo sapiens, UniProt P61981); experiment: Cooperativity analysis, 2D FA protein titrations; type: binding

SMILES: C=CC(C)(C)OC[C@H]1O[C@H](O[C@@H]2C3=C([C@H](C)COC(C)=O)C[C@H](O)[C@]3(C)/C=C3/[C@@H](COC)CC[C@H]3[C@@H](C)[C@H]2O)[C@H](O)[C@@H](OC(C)=O)[C@@H]1O [FCA, fusicoccin A, reference compound]
- SF / complex stabilization (14-3-3/ERα complex): 160 fold

SMILES: Cc1cn(-c2ccc(C=O)cc2)cn1 [fragment 4]
- EC50 (Pin1_72/14-3-3γ complex [1]): > 1000 µM

SMILES: O=Cc1ccc(-n2ccnc2-c2ccccc2)cc1Br [fragment 13]
- SF / complex stabilization (AS160/14-3-3γ complex): 1.2 to 2.7 fold
- EC50 (Pin1_72/14-3-3γ complex [1]): 101 ± 6 µM
- Kd (Pin1_72/14-3-3γ complex [2]): 2.16 ± 0.123 µM
- SF (stabilization factor) (Pin1_72/14-3-3γ complex [2]; KD,DMSO/KD,compound, internal DMSO control, 100 μM fragment): 10.8 fold
- SF / complex stabilization (14-3-3/ERα complex): not responsive to fragment stabilization

SMILES: O=Cc1ccc(-n2ccnc2-c2cc(Br)ccc2F)cc1Br [fragment 27]
- SF / complex stabilization (TBC1D237/14-3-3γ): no significant stabilization
- SF / complex stabilization (C-Raf/14-3-3γ): abolishes any stabilizing effect
- SF / complex stabilization (B-Raf_729/14-3-3γ): no significant stabilization
- SF / complex stabilization (AS160/14-3-3γ complex): 1.2 to 2.7 fold
- SF / complex stabilization (ERRγ_179/14-3-3γ): no significant stabilization
- SF / complex stabilization (Abl1pT735/14-3-3γ): no significant complex stabilization
- EC50 (Pin1_72/14-3-3γ complex [1]): 118 ± 7 µM
- SF / complex stabilization (Mypt1_472/14-3-3γ): no significant stabilization
- SF / complex stabilization (p65pS45/14-3-3γ): no significant complex stabilization
- effect on 14-3-3 melting temperature (14-3-3γ): no significant effect
- SF / complex stabilization (14-3-3/ERα complex): not responsive to fragment stabilization

SMILES: O=Cc1ccc(-n2ccnc2-c2ccc(F)cc2F)cc1Br [fragment 28]
- SF / complex stabilization (TBC1D237/14-3-3γ): no significant stabilization
- SF / complex stabilization (CFTRpS753/14-3-3γ): some stabilizing activity
- concentration necessary to induce a 2-fold increase in PPI stabilization (14-3-3/Pin1_72 complex): 1 µM
- SF / complex stabilization (C-Raf/14-3-3γ): abolishes any stabilizing effect
- SF / complex stabilization (B-Raf_729/14-3-3γ): no significant stabilization
- SF / complex stabilization (AS160/14-3-3γ complex): 1.2 to 2.7 fold
- SF / complex stabilization (ERRγ_179/14-3-3γ): no significant stabilization
- SF / complex stabilization (Abl1pT735/14-3-3γ): some stabilizing activity
- EC50 (Pin1_72/14-3-3γ complex [1]): 79 ± 3 µM
- SF / complex stabilization (Mypt1_472/14-3-3γ): no significant stabilization
- SF / complex stabilization (p65pS45/14-3-3γ): some stabilizing activity
- effect on 14-3-3 melting temperature (14-3-3γ): no significant effect
- SF / complex stabilization (14-3-3/ERα complex): not responsive to fragment stabilization
